Assay type in all cases: cell-based; call rule not given here
In data set [1] the target is T1, ATP-dependent translocase ABCB1 (Homo sapiens, UniProt P08183). The experiment in a line: Inhibition of p-gp in human KB/VCR cells assessed as intracellular accumulation of rhodamine123 at 0.5 uM after 2 hrs by microplate fluorometric analysis. The method in brief:
(§1)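 KBvcr cells plated at 1 × 10^5 per well were pretreated with graded compound concentrations, then given Rhodamine123 10 μM for 2 h at 37 °C. Cells were washed with ice-cold PBS and lysed in 1% SDS. Fluorescence (ex 494/em 517 nm) was read on a microplate fluorometer and compared with untreated cells. Three independent experiments.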

The target of data set [2] is T1, ATP-dependent translocase ABCB1. The experiment in a line: Inhibition of p-gp in human KB/VCR cells assessed as intracellular accumulation of rhodamine123 at 2 uM after 2 hrs by microplate fluorometric analysis. The procedure, abridged: as §1
The target is the same in data set [3]. Briefly: Inhibition of p-gp in human KB/VCR cells assessed as intracellular accumulation of rhodamine123 at 3 uM after 2 hrs by microplate fluorometric analysis. The procedure, abridged:
as §1

The target is the same in data set [4]. The experiment in a line: Inhibition of p-gp in human KB/VCR cells assessed as intracellular accumulation of rhodamine123 at 1 uM after 2 hrs by microplate fluorometric analysis. The method in brief: as §1
The target is the same in data set [5]. Briefly: Inhibition of p-gp in human KB/VCR cells assessed as intracellular accumulation of adriamycin at 5 uM after 3 hrs by fluorescence assay relative to control. The method in brief:
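KBvcr cells plated at 1 × 10^5 per well were given ADM (final 10 μM) with 5 μM compound for 3 h. After ice-cold PBS wash and lysis in 1% SDS, intrinsic ADM fluorescence (ex 485/em 590 nm) was read. Results are expressed as a ratio to the ADM-only control, mean ± SD, n = 3.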

Data set [6] can be described thus: Cytotoxicity against human KB/VCR cells assessed as cell viability at 5 uM after 72 hrs by MTT assay. The procedure, abridged:
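KB/VCR cells in DMEM with 10% FBS and penicillin/streptomycin, 37 °C, 5% CO2. Cells were allowed to attach for 12 h, then exposed to compound for 72 h. MTT was added for 4 h and formazan read at 490 nm.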
(Tetrazolium dyes change colour on reduction, which living cells bring about.)

Data set [7] has as its target T1, ATP-dependent translocase ABCB1. Briefly: Inhibition of p-gp in human KB/VCR cells assessed as potentiation of 1 uM docetaxel-induced cytotoxicity at 5 uM after 72 hrs by MTT assay. The procedure, abridged: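 KBvcr cells seeded at 5 × 10^3 per well were cotreated with 5 μM compound and 1 μM docetaxel for 72 h. Survival (%) was read by MTT and compared with wells without docetaxel.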

For data set [8] the target is unchanged. Briefly: Inhibition of p-gp in human KB/VCR cells assessed as potentiation of vincristine-induced cytotoxicity at 5 uM after 72 hrs by MTT assay relative to verapamil.
The target is the same in data set [9]. The experiment in a line: Inhibition of p-gp in human KB/VCR cells assessed as potentiation of 1 uM docetaxel-induced cytotoxicity at 5 uM after 72 hrs by MTT assay relative to verapamil.
Data set [10] has the same target. The experiment in a line: Inhibition of p-gp in human KB/VCR cells assessed as intracellular accumulation of rhodamine123 after 2 hrs by microplate fluorometric analysis. The method in brief: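 KBvcr cells plated at 1 × 10^5 per well and incubated 2 h at 37 °C in CO2 incubator with 10 μM Rhodamine123, with or without test compounds. Cells washed with ice-cold PBS, then lysed in 1% SDS/PBS. Fluorescence read at ex 494/em 517 nm. Accumulation ratio taken relative to untreated cells. Mean SD of three independent experiments.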

Data set [11] shares this target. Briefly: Inhibition of p-gp in human KB/VCR cells assessed as potentiation of adriamycin-induced cytotoxicity at 5 uM after 72 hrs by MTT assay relative to verapamil.
For data set [12] the target is unchanged. Briefly: Inhibition of p-gp in human KB/VCR cells assessed as potentiation of 100 nM docetaxel-induced cytotoxicity after 72 hrs by MTT assay. The procedure, abridged: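 KBvcr cells cultured 72 h with fixed 100 nM docetaxel and graded modulator concentrations. Viability read by MTT, formazan at 490 nm. EC50 calculated from dose–response. Mean SD of three independent experiments.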

Data set [13] shares this target. The experiment in a line: Inhibition of p-gp in human KB/VCR cells assessed as potentiation of adriamycin-induced cytotoxicity at 5 uM after 72 hrs by MTT assay.
For data set [14] the target is unchanged. Briefly: Inhibition of p-gp in human KB/VCR cells assessed as potentiation of vincristine-induced cytotoxicity at 5 uM after 72 hrs by MTT assay.

T1 sequence (P08183 whole entry): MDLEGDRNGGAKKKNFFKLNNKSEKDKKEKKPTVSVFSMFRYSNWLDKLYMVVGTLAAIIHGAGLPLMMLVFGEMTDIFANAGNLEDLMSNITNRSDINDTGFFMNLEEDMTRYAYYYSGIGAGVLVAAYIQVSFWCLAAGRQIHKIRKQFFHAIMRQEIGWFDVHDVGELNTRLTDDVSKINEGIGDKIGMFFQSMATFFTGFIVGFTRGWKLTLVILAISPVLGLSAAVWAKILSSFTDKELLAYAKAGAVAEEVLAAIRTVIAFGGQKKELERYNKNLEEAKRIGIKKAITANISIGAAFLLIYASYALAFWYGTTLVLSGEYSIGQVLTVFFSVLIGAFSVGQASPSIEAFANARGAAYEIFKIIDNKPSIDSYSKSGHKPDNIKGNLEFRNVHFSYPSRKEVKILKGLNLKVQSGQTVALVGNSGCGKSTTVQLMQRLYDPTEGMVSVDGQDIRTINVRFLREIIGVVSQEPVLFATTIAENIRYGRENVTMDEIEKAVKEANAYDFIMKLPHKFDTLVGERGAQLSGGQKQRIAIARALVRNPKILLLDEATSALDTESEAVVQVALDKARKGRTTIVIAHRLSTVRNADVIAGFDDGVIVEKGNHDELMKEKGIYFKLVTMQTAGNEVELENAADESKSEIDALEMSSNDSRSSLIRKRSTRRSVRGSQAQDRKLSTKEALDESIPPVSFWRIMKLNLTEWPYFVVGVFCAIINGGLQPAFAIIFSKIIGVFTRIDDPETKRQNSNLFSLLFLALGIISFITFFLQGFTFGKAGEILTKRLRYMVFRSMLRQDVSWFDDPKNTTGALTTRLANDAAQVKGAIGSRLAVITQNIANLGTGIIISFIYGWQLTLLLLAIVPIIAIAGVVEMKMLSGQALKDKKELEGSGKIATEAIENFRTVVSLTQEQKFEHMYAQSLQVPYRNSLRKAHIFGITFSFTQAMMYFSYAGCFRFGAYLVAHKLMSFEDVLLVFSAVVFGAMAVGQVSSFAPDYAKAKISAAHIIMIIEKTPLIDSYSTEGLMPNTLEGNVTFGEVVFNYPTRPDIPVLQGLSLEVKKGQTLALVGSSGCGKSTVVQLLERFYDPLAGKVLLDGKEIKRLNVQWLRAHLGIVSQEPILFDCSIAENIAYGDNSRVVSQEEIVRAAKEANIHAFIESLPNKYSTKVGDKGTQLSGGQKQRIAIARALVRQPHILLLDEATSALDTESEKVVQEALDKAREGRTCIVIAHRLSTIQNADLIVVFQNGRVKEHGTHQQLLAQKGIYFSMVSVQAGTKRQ

Turning to `COc1ccc(CCN(C)CCC[C@@](C#N)(c2ccc(OC)c(OC)c2)C(C)C)cc1OC`, the RFU in [1] was found to be 35900; in data set [2] it was 53000; in [3], 98700; in [4], 46100.
With `CC1(C)[C@@H](O)CC[C@]2(C)[C@H]3C[C@@H](O)[C@@H]4[C@@H]([C@@](C)(O)CCCNCCCc5ccccc5)CC[C@@]4(C)[C@]3(C)CC[C@@H]12`, in [5], the “fold change (FC)” value is 1.3. Moreover, the Activity result in [6] was “Toxic”. Further, the “inhibition (INH)” value in [7] was “Active”.
For the compound `CC1(C)[C@@H](O)CC[C@]2(C)[C@H]3C[C@@H](O)[C@@H]4[C@@H]([C@@](C)(O)CCCNCCc5ccccc5)CC[C@@]4(C)[C@]3(C)CC[C@@H]12`, the fold change (FC) in [8] amounted to 1.8; in data set [9] it was 2.6; in data set [5] it was 1.3; in [11], 1.4. Also, the RFU is 43200 in data set [1], 63700 in data set [2], 105300 in data set [3] and 48700 in [4]. The “inhibition (INH)” value in [10] is reported as “Dose-dependent effect”; in data set [7], “Active”; in [12], “Dose-dependent effect”.
On to `CC1(C)[C@@H](O)CC[C@]2(C)[C@H]3C[C@@H](O)[C@@H]4[C@@H]([C@@](C)(O)CCCNCc5ccccc5)CC[C@@]4(C)[C@]3(C)CC[C@@H]12`, for which the “fold change (FC)” value amounted to 1.3 in data set [8], 1.5 in data set [9], 1.3 in data set [5] and 1.3 in [11]. In addition, the values for the RFU in data set [1], in data set [2] and in data set [3] were 39800, 57000 and 95300, respectively. For the same compound, the “inhibition (INH)” value in [10] is reported as “Dose-dependent effect”; in data set [7] it was “Active”; in data set [12] it was “Dose-dependent effect”.
`CC1(C)[C@@H](O)CC[C@]2(C)[C@H]3C[C@@H](O)[C@@H]4[C@@H]([C@@](C)(O)CCCNCc5cccnc5)CC[C@@]4(C)[C@]3(C)CC[C@@H]12`: in data set [5], the “fold change (FC)” value is 1.3. Moreover, the “inhibition (INH)” value in data set [13], in [7] and in [14] was “Active” in each case.
On to `CC1(C)[C@@H](O)CC[C@]2(C)[C@H]3C[C@@H](O)[C@@H]4[C@@H]([C@@](C)(O)CCCNCc5ccc(Cl)cc5)CC[C@@]4(C)[C@]3(C)CC[C@@H]12`, for which the Activity entry in data set [6] was “Toxic”. For the same compound, the “inhibition (INH)” value in data set [7] was “Active”.
For the compound `CC1(C)[C@@H](O)CC[C@]2(C)[C@H]3C[C@@H](O)[C@@H]4[C@@H]([C@@](C)(O)CCCNCCc5ccc(Cl)cc5)CC[C@@]4(C)[C@]3(C)CC[C@@H]12`, the “fold change (FC)” value in data set [5] is on record as 1.3. Further, in [6], the Activity result is on record as “Toxic”. The “inhibition (INH)” value in data set [7] is given as “Active”.
On to `COc1ccc(CCNCCC[C@](C)(O)[C@H]2CC[C@]3(C)[C@@H]2[C@H](O)C[C@@H]2[C@@]4(C)CC[C@H](O)C(C)(C)[C@@H]4CC[C@]23C)cc1OC`, for which the “fold change (FC)” value in data set [5] is 1.3. The “inhibition (INH)” value in data set [13], in [7] and in data set [14] was “Active” throughout.
For the compound `CC1(C)[C@@H](O)CC[C@]2(C)[C@H]3C[C@@H](O)[C@@H]4[C@@H]([C@@](C)(O)CCCNCCc5ccc([N+](=O)[O-])cc5)CC[C@@]4(C)[C@]3(C)CC[C@@H]12`, in data set [5], the “fold change (FC)” value stood at 1.3. Also, the Activity result in [6] is listed as “Toxic”. Also, in [7], the “inhibition (INH)” value was “Active”.
`C[C@H](NCCC[C@](C)(O)[C@H]1CC[C@]2(C)[C@@H]1[C@H](O)C[C@@H]1[C@@]3(C)CC[C@H](O)C(C)(C)[C@@H]3CC[C@]12C)c1ccccc1`: in data set [6], the Activity entry is “Toxic”. Also, the “inhibition (INH)” value in data set [7] is reported as “Active”.

The values above are taken from ChEMBL document CHEMBL2396581, “20(S)-Protopanaxadiol (PPD) analogues chemosensitize multidrug-resistant cancer cells to clinical anticancer drugs” (Bioorg Med Chem, 2013).
